How the values were obtained:
Mus musculus [1] = assay: Tested for increase in foot-pad thickness (mm) by its effect on cellular immune response in mice against sheep red blood cells by DHR method in experiment 12 at dose 12 mg/kg; type: functional
Summary of the method: (§1)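 Delayed-type hypersensitivity was run in male CDF1 (Balb/c × DBA/2Cr) mice, 8-10 weeks old, groups of four. Mice were sensitized with 1 × 10^8 SRBC in PBS into one hind footpad, with sc inguinal dosing in saline or in 1% Me2SO-saline. Four days later the opposite footpad was challenged with 1 × 10^8 SRBC. The read-out was the gauge-measured increase in thickness from just before to 24 h after challenge, as mean ± SE (n = 4).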

Mus musculus [2] = assay: Tested for increase in foot-pad thickness (mm) by its effect on cellular immune response in mice against sheep red blood cells by the DHR method in experiment 12 at dose 3 mg/kg; type: functional; summary of the method: as §1
Mus musculus [3] = assay: Effect on humoral immune response in mice against sheep red blood cells by the plaque-forming cell (PFC/10e6 spleen cells) method in experiment 3 at dose 12 mg/kg; type: functional
Summary of the method: (§2)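 Male ICR mice, 8-10 weeks old, groups of four, were immunized iv with 1 × 10^8 SRBC in PBS. After 24 h they received a single sc inguinal dose in saline, or as a suspension in saline with 1% Me2SO. Splenic hemolytic plaque-forming cells were counted 4 days later by Cunningham's method. Values are the mean of four ± SE, with a paired t test against the control.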

Mus musculus [4] = assay: Effect on humoral immune response in mice against sheep red blood cells by the plaque-forming cell (PFC/10e6 spleen cells) method in experiment 3 at dose 3 mg/kg; type: functional; summary of the method: as §2
Mus musculus [5] = assay: Tested for increase in foot-pad thickness (mm) by its effect on cellular immune response in mice against sheep red blood cells by the DHR method in experiment 11 at dose 3 mg/kg; type: functional
Summary of the method: (§3)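 Male ICR mice, 8-10 weeks old, groups of four, were sensitized with 1 × 10^8 SRBC in PBS into one hind footpad and dosed sc in the inguinal region, in saline or in saline with 1% Me2SO. Four days later the other footpad was challenged with 1 × 10^8 SRBC. Foot thickness was gauged just before and 24 h after challenge, and the increase was reported as mean of four ± SE.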

Mus musculus [6] = assay: Effect on humoral immune response in mice against sheep red blood cells by the plaque-forming cell (PFC/10e 6 spleen cells) method in experiment 2 at dose 3 mg/kg; type: functional; summary of the method: as §2
Mus musculus [7] = assay: Tested for increase in foot-pad thickness (mm) by its effect on cellular immune response in mice against sheep red blood cells by DHR method in experiment 11 at dose 12 mg/kg; type: functional; summary of the method: as §3
Mus musculus [8] = assay: Acute lethal dose was determined in mice upon subcutaneous administration; type: ADME, organism-based; settings: in vivo, sc
Summary of the method: (§4)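 Male mice, 8–10 weeks old, CDF1 (Balb/c × DBA/2Cr). Groups of six dosed once, either iv or sc. Three to five dose levels were chosen from 400, 300, 150, 80, 40, 20 and 10 mg/kg. LD50 was calculated by the Litchfield–Wilcoxon method. Vehicle was saline or saline with 1% Me2SO, depending on compound.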

Mus musculus [9] = assay: Effect on humoral immune response in mice against sheep red blood cells by the plaque-forming cell (PFC/10e 6 spleen cells) method in experiment 2 at dose 12 mg/kg; type: functional; summary of the method: as §2
[10] = (§5) Acute lethal dose was determined in mice upon intravenous administration; type: ADME, organism-based; settings: mouse, in vivo; summary of the method: as §4
Mus musculus [11] = assay: Effect on humoral immune response in mice against sheep red blood cells by the plaque-forming cell (PFC/10e6 spleen cells) method in experiment 5 at dose 12 mg/kg; type: functional
Summary of the method: (§6)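 Male CDF1 (Balb/c × DBA/2Cr) mice, 8-10 weeks old, groups of four, were immunized iv with 1 × 10^8 SRBC in PBS. After 24 h they received a single sc inguinal dose in saline, or as a suspension in saline with 1% Me2SO. Spleens were taken 4 days later and hemolytic plaque-forming cells counted by Cunningham's method. Values are the mean of four mice ± SE, with a paired Student's t test against the control.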

Mus musculus [12] = assay: Tested for increase in foot-pad thickness (mm) by its effect on cellular immune response in mice against sheep red blood cells by the DHR method in experiment 14 at dose 3 mg/kg; type: functional; summary of the method: as §1
Mus musculus [13] = assay: Effect on humoral immune response in mice against sheep red blood cells by the plaque-forming cell (PFC/10e6 spleen cells) method in experiment 5 at dose 3 mg/kg; type: functional; summary of the method: as §6
Mus musculus [14] = assay: Tested for increase in foot-pad thickness (mm) by its effect on cellular immune response in mice against sheep red blood cells by DHR method in experiment 14 at dose 12 mg/kg; type: functional; summary of the method: as §1
Mus musculus [15] = assay: Effect on humoral immune response in mice against sheep red blood cells by the plaque-forming cell (PFC/10e6 spleen cells) method in experiment 7 at dose 3 mg/kg; type: functional
Summary of the method: (§7)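 Male mice, 8–10 weeks old, CDF1 (Balb/c × DBA/2Cr) in experiment 7. Groups of four were immunized iv with 1 × 10^8 SRBC in PBS. After 24 h, compound was given sc in the inguinal region in saline or saline/1% Me2SO. Four days later, splenic hemolytic plaque-forming cells were counted by the Cunningham method and expressed per 10^6 spleen cells. Values are the mean of four mice ± SE.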

Mus musculus [16] = assay: Tested for increase in foot-pad thickness (mm) by its effect on cellular immune response in mice against sheep red blood cells by the DHR method in experiment 16 at dose 3 mg/kg; type: functional
Summary of the method: (§8)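 Male mice, 8–10 weeks old, ICR strain. Groups of four were sensitized with 1 × 10^8 SRBC in PBS into one hind footpad, with compound given sc in the inguinal region in saline or saline/1% Me2SO. Four days later, 1 × 10^8 SRBC were injected into the other hind footpad. Foot thickness was measured with a dial gauge just before and 24 h after this challenge, and the increase was taken as the difference. Values are the mean of four mice ± SE.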

Mus musculus [17] = assay: Effect on humoral immune response in mice against sheep red blood cells by the plaque-forming cell (PFC/10e6 spleen cells) method in experiment 7 at dose 12 mg/kg; type: functional; summary of the method: as §7
Mus musculus [18] = assay: Tested for increase in foot-pad thickness (mm) by its effect on cellular immune response in mice against sheep red blood cells by DHR method in experiment 16 at dose 12 mg/kg; type: functional; summary of the method: as §8
Mus musculus [19] = assay: Effect on humoral immune response in mice against sheep red blood cells by the plaque-forming cell (PFC/10e6 spleen cells) method in experiment 6 at dose 3 mg/kg; type: functional; summary of the method: as §6
Mus musculus [20] = assay: Tested for increase in foot-pad thickness (mm) by its effect on cellular immune response in mice against sheep red blood cells by DHR method in experiment 15 at dose 12 mg/kg; type: functional; summary of the method: as §8
Mus musculus [21] = assay: Tested for increase in foot-pad thickness (mm) by its effect on cellular immune response in mice against sheep red blood cells by the DHR method in experiment 15 at dose 3 mg/kg; type: functional; summary of the method: as §8
Mus musculus [22] = assay: Effect on humoral immune response in mice against sheep red blood cells by the plaque-forming cell (PFC/10e6 spleen cells) method in experiment 6 at dose 12 mg/kg; type: functional; summary of the method: as §6
Mus musculus [23] = assay: Tested for increase in foot-pad thickness (mm) by its effect on cellular immune response in mice against sheep red blood cells by DHR method in experiment 10 at dose 12 mg/kg; type: functional; summary of the method: as §3
Mus musculus [24] = assay: Effect on humoral immune response in mice against sheep red blood cells by the plaque-forming cell (PFC/10e 6 spleen cells) method in experiment 1 at dose 3 mg/kg; type: functional; summary of the method: as §6
Mus musculus [25] = assay: Tested for increase in foot-pad thickness (mm) by its effect on cellular immune response in mice against sheep red blood cells by the DHR method in experiment 10 at dose 3 mg/kg; type: functional; summary of the method: as §3
Mus musculus [26] = assay: as §5; type: ADME, organism-based; settings: in vivo; summary of the method: as §4
Mus musculus [27] = assay: Effect on humoral immune response in mice against sheep red blood cells by the plaque-forming cell (PFC/10e 6 spleen cells) method in experiment 1 at dose 12 mg/kg; type: functional; summary of the method: as §6
Mus musculus [28] = assay: Tested for increase in foot-pad thickness (mm) by its effect on cellular immune response in mice against sheep red blood cells by the DHR method in experiment 17 at dose 3 mg/kg; type: functional; summary of the method: as §3
Mus musculus [29] = assay: Effect on humoral immune response in mice against sheep red blood cells by the plaque-forming cell (PFC/10e 6 spleen cells) method in experiment 9 at dose 12 mg/kg; type: functional; summary of the method: as §6
Mus musculus [30] = assay: Tested for increase in foot-pad thickness (mm) by its effect on cellular immune response in mice against sheep red blood cells by DHR method in experiment 17 at dose 12 mg/kg; type: functional; summary of the method: as §3
Mus musculus [31] = assay: Effect on humoral immune response in mice against sheep red blood cells by the plaque-forming cell (PFC/10e 6 spleen cells) method in experiment 9 at dose 3 mg/kg; type: functional; summary of the method: as §6
Mus musculus [32] = assay: Effect on humoral immune response in mice against sheep red blood cells by the plaque-forming cell (PFC/10e6 spleen cells) method in experiment 8 at dose 12 mg/kg; type: functional; summary of the method: as §6
Mus musculus [33] = assay: Effect on humoral immune response in mice against sheep red blood cells by the plaque-forming cell (PFC/10e6 spleen cells) method in experiment 8 at dose 3 mg/kg; type: functional; summary of the method: as §6

Compound `Fc1ccc2c(c1)CCC1C2N=C2SCCN21` (trans isomer) has an Increase in footpad thickness (Mus musculus [1]) of 0.44 mm, an Increase in footpad thickness (Mus musculus [2]) of 0.44 mm and a PFC (Mus musculus [3]) of 1620. For the same compound, the PFC (Mus musculus [4]) was 1970.

`c1ccc2c(c1)CCC1N=C3SCCN3C21` (stereo in doubt) gave an Increase in footpad thickness (Mus musculus [5]) of 0.37 mm, a PFC (Mus musculus [6]) of 1800 and an Increase in footpad thickness (Mus musculus [7]) of 0.38 mm. The LD50 (Mus musculus [8]) was 68 mg/kg, the PFC (Mus musculus [9]) was 1610 and the LD50 [10] was 20 mg/kg.

Work on `Clc1ccc2c(c1)CCC1C2N=C2SCCN21` (trans isomer) yielded a PFC (Mus musculus [11]) of 790, an Increase in footpad thickness (Mus musculus [12]) of 0.5 mm and a PFC (Mus musculus [13]) of 1530. For the same compound, the Increase in footpad thickness (Mus musculus [14]) was 0.46 mm.

`Brc1ccc2c(c1)C1N=C3SCCN3C1CC2` (trans isomer) gave a PFC (Mus musculus [15]) of 740, an Increase in footpad thickness (Mus musculus [16]) of 0.35 mm and a PFC (Mus musculus [17]) of 920. It also gave an Increase in footpad thickness (Mus musculus [18]) of 0.31 mm.

In the case of `Brc1ccc2c(c1)C1N=C3SCCN3C1CC2` (cis isomer), the PFC (Mus musculus [19]) was 960, the Increase in footpad thickness (Mus musculus [20]) was 0.45 mm and the Increase in footpad thickness (Mus musculus [21]) was 0.36 mm. It also gave a PFC (Mus musculus [22]) of 1495.

In the case of `c1ccc2c(c1)CCC1C2N=C2SCCN21` (trans isomer), the Increase in footpad thickness (Mus musculus [23]) was 0.42 mm, the LD50 (Mus musculus [8]) was 320 mg/kg and the PFC (Mus musculus [24]) was 1100. The Increase in footpad thickness (Mus musculus [25]) was 0.57 mm, the LD50 (Mus musculus [26]) was 67 mg/kg and the PFC (Mus musculus [27]) was 1500.

Compound `CC1=C(c2ccccc2)N2C(=NC3c4ccccc4CCC32)S1` (configuration not stated) has an Increase in footpad thickness (Mus musculus [28]) of 0.2 mm, a PFC (Mus musculus [29]) of 470 and an Increase in footpad thickness (Mus musculus [30]) of 0.32 mm. It also gave a PFC (Mus musculus [31]) of 740.

`C[C@@H]1SC2=NC3c4ccccc4CCC3N2[C@@]1(O)c1ccccc1` (some centres not stated) gave an Increase in footpad thickness (Mus musculus [28]) of 0.28 mm, a PFC (Mus musculus [32]) of 1120 and an Increase in footpad thickness (Mus musculus [30]) of 0.52 mm. For the same compound, the LD50 [10] was 170 mg/kg and the PFC (Mus musculus [33]) was 550.

Source: ChEMBL document CHEMBL1121366, “Synthesis and immunological activity of 5,6,6a,8,9,11a-hexahydronaphth[1',2':4,5]imidazo[2,1-b]thiazoles and 5,6,6a,9,10,11a-hexahydroanaphth[2',1':4,5]imidazo[2,1-b]thiazoles” (J Med Chem, 1980)
